Measured values as given in ChEMBL document CHEMBL1129588, “Development of potent thrombin receptor antagonist peptides” (J Med Chem, 1996).
Non-standard residues stand in square brackets, D forms with d. Residues, ends and D or L forms follow the SMILES beside them. *: point of attachment. Phe(4-guanidino) = N=C(N)Nc1ccc(C[C@H](N)C(=O)O)cc1; Phe(4-F) = N[C@@H](Cc1ccc(F)cc1)C(=O)O; 1Nal = N[C@@H](Cc1cccc2ccccc12)C(=O)O; Thiophene3carbonyl = O=C(c1ccsc1)*; Thz = O=C(O)[C@@H]1CSCN1; X1 = O=C(c1ccoc1)*

Assays:
[1] = target: T1, Proteinase-activated receptor 1 (Homo sapiens, UniProt P25116); assay: Concentration of compound required to inhibit agonist ([…], at 3 uM) induced platelet aggregation by 50%;PA=not experimentally achieved; type: functional
T1 sequence (P25116 whole entry): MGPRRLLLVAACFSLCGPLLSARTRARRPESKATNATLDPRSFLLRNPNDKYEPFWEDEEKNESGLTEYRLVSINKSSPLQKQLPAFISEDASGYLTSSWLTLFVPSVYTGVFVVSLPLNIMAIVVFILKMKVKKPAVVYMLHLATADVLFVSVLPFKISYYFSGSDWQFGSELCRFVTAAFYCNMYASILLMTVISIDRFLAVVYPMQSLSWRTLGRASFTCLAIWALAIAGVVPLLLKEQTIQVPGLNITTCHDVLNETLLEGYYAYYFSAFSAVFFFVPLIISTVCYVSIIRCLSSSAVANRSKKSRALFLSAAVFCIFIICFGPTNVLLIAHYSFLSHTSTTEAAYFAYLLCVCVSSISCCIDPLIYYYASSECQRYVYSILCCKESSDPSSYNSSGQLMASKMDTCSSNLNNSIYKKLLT
Procedure, shortened: (§1)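 Gel-filtered human platelets in a microtiter turbidity aggregation assay, preincubated with test peptide and then stimulated with SFLLRNP-NH₂ at 3 μM. […] N is the number of determinations.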

[2] = target: T1, Proteinase-activated receptor 1
[3] = target: T1, Proteinase-activated receptor 1; assay: Concentration of compound required to inhibit agonist ([…], at 3 uM) induced platelet aggregation by 50%; PA=not experimentally achieved; type: functional; procedure, shortened: as §1
[4] = Concentration to stimulate human platelet aggregation; type: functional
Procedure, shortened: (§2)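 Peptides were added alone to gel-filtered human platelets, and aggregation was read by microtiter turbidity. EC₅₀ is the concentration stimulating 50% of maximum aggregation. N is the number of determinations. A peptide is called a partial agonist where maximum aggregation was not reached experimentally.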

[5] = target: T1, Proteinase-activated receptor 1; assay: Effective concentration of compound for stimulation of 50% maximum platelet aggregation; PA=not experimentally achieved; type: functional; procedure, shortened: as §2

Row | SMILES | IC50 [2] [nM] | EC50 [4] [nM] | further results
1 | CC(C)C[C@H](NC(=O)[C@H](Cc1ccc(NC(=N)N)cc1)NC(=O)[C@H](Cc1ccc(F)cc1)NC(=O)c1ccoc1)C(=O)N[C@@H](CCCN=C(N)N)C(N)=O (X1-[Phe(4-F)][Phe(4-guanidino)]LR-NH2) | 29 |  | EC50 [1]: Not Active
2 | C/C=C/C=C/CC(=O)N(C(C)=O)[C@@H](Cc1ccc(F)cc1)C(=O)N[C@@H](Cc1ccc(NC(=N)N)cc1)C(=O)N[C@@H](CC(C)C)C(=O)N[C@@H](CCCN=C(N)N)C(N)=O | 24 |  | IC50 [3]: Not Active
3 | CC(C)C[C@H](NC(=O)[C@H](CC(C)C)NC(=O)[C@H](Cc1ccccc1)NC(=O)[C@@H]1CSCN1)C(=O)N[C@@H](CCCN=C(N)N)C(N)=O (H-[Thz]FLLR-NH2) |  | 46000 | 
4 | CC(C)C[C@H](NC(=O)[C@H](Cc1ccc(F)cc1)NC(=O)[C@H](Cc1ccc(F)cc1)NC(=O)[C@@H](N)CO)C(=O)N[C@@H](CCCN=C(N)N)C(N)=O (H-S[Phe(4-F)][Phe(4-F)]LR-NH2) |  | 100 | 
5 | CC(C)C[C@H](NC(=O)[C@H](Cc1ccc(NC(=N)N)cc1)NC(=O)[C@H](Cc1ccc(F)cc1)NC(=O)c1ccsc1)C(=O)N[C@@H](CCCN=C(N)N)C(N)=O (Thiophene3carbonyl-[Phe(4-F)][Phe(4-guanidino)]LR-NH2) | 24 |  | EC50 [5]: Not Active
6 | CC(C)C[C@H](NC(=O)[C@H](Cc1cccc2ccccc12)NC(=O)[C@H](Cc1ccc(F)cc1)NC(=O)[C@@H](N)CO)C(=O)N[C@@H](CCCN=C(N)N)C(N)=O (H-S[Phe(4-F)][1Nal]LR-NH2) |  | 160 | 
7 | CC(C)C[C@H](NC(=O)[C@H](CC(C)C)NC(=O)[C@H](Cc1ccccc1)NC(=O)[C@@H](N)CO)C(=O)N[C@@H](CCCN=C(N)N)C(N)=O |  | 400 | 
